# Experimental data from different studies.
# Protocols differ between the studies behind these lines.
# Observed: cell growth or viability
SMILES,cell line,technique,time,IC50
O=c1cc(OCc2cc(-c3ccc(C(F)(F)F)cc3)no2)c2ccccc2o1,Z-138,MTS,72 h,> 100 µM
Cc1nn(-c2ccc(S(=O)(=O)N3CCN(C)CC3)cc2)c2nn3nnnc3nc12,DLD-1,MTT,,0.08 µM
O=C1C(=Nc2ccccc2I)c2ccccc2N1Cc1ccc(Br)cc1,B16,MTT,48 h,15.2 µM
N/C(=N\O)c1ccc(-c2cc(CNc3cccc4cccnc34)on2)cc1,Z-138,MTS,72 h,2.1 µM
O=C(CSc1nc2ccccc2s1)N/N=C/c1ccc(OCC(=O)Nc2ccc(Br)cc2)cc1,Z-138,MTS,72 h,> 100 µM
COc1cc(N=C2C(=O)N(Cc3ccccc3)c3ccccc32)cc(OC)c1,B16,MTT,48 h,0.57 µM
COc1cc([C@@H]2c3cc4c(cc3[C@@H](O[C@@H]3O[C@@H]5CO[C@@H](C)O[C@H]5[C@H](O)[C@H]3O)[C@H]3COC(=O)[C@H]23)OCO4)cc(OC)c1O,Z-138,MTS,72 h,0.03 µM
CCc1ccc(N=C2C(=O)Nc3ccccc32)cc1,B16,MTT,48 h,37.3 µM
FC(F)(F)c1cc(OCc2cc(-c3ccccn3)no2)c2ccccc2n1,Z-138,MTS,72 h,> 100 µM
Cc1cc2c(C(=O)O)cccc2n1-c1nc2c(c(NCc3ccccc3)n1)CCCN2,BXPC-3,,72 h,0.7 µM
O=C1C(=Nc2ccc(Cl)cc2Br)c2ccccc2N1Cc1ccc([N+](=O)[O-])cc1,B16,MTT,48 h,2.14 µM
c1ccc(-c2cc(CNc3cccc4cccnc34)on2)nc1,Z-138,MTS,72 h,28.2 µM
Cc1cc2c(C(N)=O)cccc2n1-c1nc2c(c(NCc3ccccc3)n1)CCCN2,BXPC-3,,72 h,0.8 µM
O=C(CSc1nc2ccccc2s1)N/N=C/c1ccc(OCC(=O)Nc2cccc(Br)c2)cc1,Z-138,MTS,72 h,> 100 µM
CC(C)c1cccc(C(C)C)c1N=C1C(=O)N(Cc2ccc(Br)cc2)c2ccccc21,B16,MTT,48 h,34.2 µM
N#Cc1ccc(-c2cc(CNc3cccc4cccnc34)on2)cc1,Z-138,MTS,72 h,10.8 µM
Cc1ccc(CN2C(=O)C(=Nc3cccc(Cl)c3)c3ccccc32)cc1,B16,MTT,48 h,1.49 µM
CONC(=O)c1cccc2c1cc(C)n2-c1nc2c(c(NCc3ccccc3)n1)CCCN2,ARP-1,,72 h,2.1 µM
COc1cccc2c1C(=O)c1c(O)c3c(c(O)c1C2=O)C[C@@](O)(C(=O)CO)C[C@@H]3O[C@H]1C[C@H](N)[C@H](O)[C@H](C)O1,BXPC-3,,96 h,0.124 µM
